# Read-outs that look alike come from different tables or passages of the source.
# Key:
# [1] = tested on: Candida albicans (NCIM 2087); assay: MIC, broth microdilution; type: cell-based; details: NCIM2087, read-out: Minimum inhibitory concentration (MIC), CA
# In short: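 CLSI broth microdilution in Sabouraud liquid medium, with test compound two-fold serially diluted from 512 to 0.25. Fungal broth culture grown 24 h at 35 °C to 0.5 McFarland turbidity, then adjusted with sterile solution to a final […] inoculum. MIC expressed in µg/mL.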
# Vero cells = details: Vero cell cultures; microscopically detectable alteration of normal cell morphology
# [2] = tested on: Salmonella typhimurium (NCIM-2501); assay: Agar disk diffusion, inhibition zone; type: cell-based; details: 100 µg/8 mm disc, triplicate, mean ± SD
# [3] = tested on: Lactobacillus casei (NCIM-2651); assay: Agar disk diffusion, inhibition zone; type: cell-based; details: 100 µg/8 mm disc, triplicate, mean ± SD
# [4] = tested on: Klebsiella aerogenes (NCIM-2098); assay: MIC, broth microdilution; type: cell-based; details: NCIM2098, read-out: Minimum inhibitory concentration (MIC), KA
# In short: (§1)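 Antibacterial MICs by CLSI broth microdilution in Mueller-Hinton broth. Test compounds and standard drugs are serially diluted two-fold from 512 to 0.25. The bacterial broth culture is grown 2-6 h to a 0.5 McFarland turbidity, then adjusted with sterile solution to the final inoculum.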
# [5] = tested on: Madin Darby canine kidney (MDCK) cells; details: dog
# [6] = tested on: Human embryonic lung (HEL) cells; details: HEL cell cultures; microscopically detectable alteration of normal cell morphology
# [7] = tested on: Escherichia coli (ATCC 8739); assay: MIC, broth microdilution; type: cell-based; details: ATCC8739, read-out: Minimum inhibitory concentration (MIC), EC
# In short: (§2)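 Broth microdilution per CLSI in Mueller-Hinton broth, using two-fold serial dilutions of test compound and reference drugs from 512 to 0.25. Bacterial broth cultures were grown 2-6 h to 0.5 McFarland turbidity, then diluted with sterile solution to the final inoculum. MIC is reported in µg/mL.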
# [8] = tested on: Bacillus cereus (NCIM-2458); assay: Agar disk diffusion, inhibition zone; type: cell-based; details: 100 µg/8 mm disc, triplicate, mean ± SD
# Reovirus-1 = assay: CPE reduction assay in Vero cells; type: cell-based; details: read-out: Antiviral EC50, Reovirus-1
# Coxsackie virus B4 = assay: CPE reduction assay in Vero cells; type: cell-based; details: Enterovirus B, read-out: Antiviral EC50, Coxsackie virus B4
# [9] = tested on: Influenza A/H3N2 A/HK/7/87; assay: CPE reduction assay in MDCK cells; type: cell-based; details: Influenza A virus
# [10] = tested on: Staphylococcus aureus (ATCC 29213); assay: MIC, broth microdilution; type: cell-based; details: ATCC29213, read-out: Minimum inhibitory concentration (MIC), SA
# In short: as §1
# MT4 cells = details: MT4 cell cultures; colorimetric MTT cell viability assay
# [11] = tested on: Aspergillus niger (NCIM 2191); assay: Agar disk diffusion, inhibition zone; type: cell-based; details: 100 µg/8 mm disc, triplicate, mean ± SD
# In short: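 For the fungal strain, discs soaked in test compound solution (DMSO stock diluted with distilled water) sat on seeded Mueller-Hinton agar. Clotrimazole was the reference. Incubation ran 48 h at 35 °C, in triplicate. Zone of growth inhibition recorded in mm as the mean diameter around each disc.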
# [12] = tested on: Candida albicans (NCIM 2087); assay: Agar disk diffusion, inhibition zone; type: cell-based; details: 100 µg/8 mm disc, triplicate, mean ± SD
# Yellow Fever virus = assay: microbe, parasite or virus in culture; type: cell-based; details: Yellow fever virus, Vero, read-out: Antiviral EC50, Yellow Fever virus
# [13] = tested on: Aspergillus fumigatus (NCIM 2081); assay: Agar disk diffusion, inhibition zone; type: cell-based; details: 100 µg/8 mm disc, triplicate, mean ± SD
# [14] = tested on: Streptococcus pneumonia (ATCC 49619); assay: Agar disk diffusion, inhibition zone; type: cell-based; details: 100 µg/8 mm disc, triplicate, mean ± SD
# [15] = tested on: Klebsiella aerogenes (NCIM-2098); assay: Agar disk diffusion, inhibition zone; type: cell-based; details: 100 µg/8 mm disc, triplicate, mean ± SD
# Punta Toro virus = assay: CPE reduction assay in Vero cells; type: cell-based; details: read-out: Antiviral EC50, Punta Toro virus
# Sindbis virus = assay: CPE reduction assay in Vero cells; type: cell-based; details: read-out: Antiviral EC50, Sindbis virus
# [16] = tested on: Pseudomonas aeruginosa (MCCB 0035); assay: MIC, broth microdilution; type: cell-based; details: read-out: Minimum inhibitory concentration (MIC), PA
# In short: as §2
# [17] = tested on: Cryptococcus neoformans (ATCC 9011); assay: MIC, broth microdilution; type: cell-based; details: ATCC9011, read-out: Minimum inhibitory concentration (MIC), CN
# In short: (§3)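 Antifungal MICs by CLSI broth microdilution in Sabouraud liquid medium. Test compounds and standard drugs are serially diluted two-fold from 512 to 0.25. The fungal broth culture is grown 24 h at 35 °C to a 0.5 McFarland turbidity, then adjusted with sterile solution to the final inoculum.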
# Human Coronavirus (229E) = assay: CPE reduction assay in HEL cells; type: cell-based; details: read-out: Antiviral EC50, Human Coronavirus (229E)
# [18] = tested on: Aspergillus niger (NCIM 2191); assay: MIC, broth microdilution; type: cell-based; details: NCIM2191, read-out: Minimum inhibitory concentration (MIC), AN
# In short: as §3
# Influenza B B/Ned/537/05 = assay: CPE reduction assay in MDCK cells; type: cell-based; details: Influenza B virus, read-out: Antiviral EC50, Influenza B B/Ned/537/05, MTS
# [19] = tested on: Aspergillus fumigatus (NCIM 2081); assay: MIC, broth microdilution; type: cell-based; details: NCIM2081, read-out: Minimum inhibitory concentration (MIC), AF
# In short: as §3
# Vaccinia virus = assay: microbe, parasite or virus in culture; type: cell-based; details: Orthopoxvirus vaccinia, HEL, read-out: Antiviral EC50, Vaccinia virus
# [20] = tested on: Influenza A/H1N1 A/Ned/378/05; assay: CPE reduction assay in MDCK cells; type: cell-based; details: Influenza A virus
# [21] = tested on: Pseudomonas aeruginosa (MCCB 0035); assay: Agar disk diffusion, inhibition zone; type: cell-based; details: 100 µg/8 mm disc, triplicate, mean ± SD
# [22] = tested on: Cryptococcus neoformans (ATCC 9011); assay: Agar disk diffusion, inhibition zone; type: cell-based; details: 100 µg/8 mm disc, triplicate, mean ± SD
# [23] = tested on: Escherichia coli (ATCC 8739); assay: Agar disk diffusion, inhibition zone; type: cell-based; details: 100 µg/8 mm disc, triplicate, mean ± SD
# In short: (§4)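 Agar disk diffusion on Mueller-Hinton agar plates seeded with a standard bacterial suspension. Test compound stock in DMSO, diluted with distilled water; 8 mm sterile filter-paper discs soaked in the solution. Ampicillin was the reference. Plates incubated at 35 °C for 24 h, in triplicate. Read-out is the average inhibition-zone diameter (mm) around each disc.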
# [24] = tested on: Staphylococcus aureus (ATCC 29213); assay: Agar disk diffusion, inhibition zone; type: cell-based; details: 100 µg/8 mm disc, triplicate, mean ± SD
# In short: as §4
# Adeno virus-2 = assay: CPE reduction assay in HEL cells; type: cell-based; details: read-out: Antiviral EC50, Adeno virus-2
# Para-influenza-3 virus = assay: CPE reduction assay in Vero cells; type: cell-based, Parainfluenza-3 virus; details: Vero, read-out: Antiviral EC50, Para-influenza-3 virus
# [25] = tested on: Bacillus cereus (NCIM-2458); assay: MIC, broth microdilution; type: cell-based; details: NCIM2458, read-out: Minimum inhibitory concentration (MIC), BC
# In short: as §2
# S. aureus DNA gyrase = S. aureus DNA gyrase (Staphylococcus aureus, UniProt P0A0K8+P20831); assay: DNA Gyrase inhibition assay; type: biochemical
# S. aureus DNA gyrase, sequence (P20831 whole entry): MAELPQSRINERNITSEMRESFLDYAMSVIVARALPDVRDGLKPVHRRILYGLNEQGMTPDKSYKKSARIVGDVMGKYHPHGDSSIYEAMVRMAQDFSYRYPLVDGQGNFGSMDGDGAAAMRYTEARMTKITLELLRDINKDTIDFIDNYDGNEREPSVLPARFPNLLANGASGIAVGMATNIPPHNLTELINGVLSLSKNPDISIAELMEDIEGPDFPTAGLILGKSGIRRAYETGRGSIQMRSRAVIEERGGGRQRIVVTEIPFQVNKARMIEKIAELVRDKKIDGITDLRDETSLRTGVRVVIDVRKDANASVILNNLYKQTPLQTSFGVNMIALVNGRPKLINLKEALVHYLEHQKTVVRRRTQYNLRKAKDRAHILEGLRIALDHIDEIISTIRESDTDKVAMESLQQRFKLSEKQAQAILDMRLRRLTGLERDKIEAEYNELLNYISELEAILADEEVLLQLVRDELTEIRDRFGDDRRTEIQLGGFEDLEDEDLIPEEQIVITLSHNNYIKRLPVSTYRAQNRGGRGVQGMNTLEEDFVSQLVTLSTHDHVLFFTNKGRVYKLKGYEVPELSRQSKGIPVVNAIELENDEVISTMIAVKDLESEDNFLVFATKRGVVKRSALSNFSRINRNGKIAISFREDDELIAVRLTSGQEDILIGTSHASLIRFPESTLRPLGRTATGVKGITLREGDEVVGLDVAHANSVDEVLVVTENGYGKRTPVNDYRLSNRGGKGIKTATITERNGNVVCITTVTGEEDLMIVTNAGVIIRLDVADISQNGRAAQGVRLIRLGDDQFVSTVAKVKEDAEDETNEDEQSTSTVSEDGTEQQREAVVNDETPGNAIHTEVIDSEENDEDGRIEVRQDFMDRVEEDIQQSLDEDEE
# S. aureus DNA gyrase, sequence (P0A0K8 whole entry): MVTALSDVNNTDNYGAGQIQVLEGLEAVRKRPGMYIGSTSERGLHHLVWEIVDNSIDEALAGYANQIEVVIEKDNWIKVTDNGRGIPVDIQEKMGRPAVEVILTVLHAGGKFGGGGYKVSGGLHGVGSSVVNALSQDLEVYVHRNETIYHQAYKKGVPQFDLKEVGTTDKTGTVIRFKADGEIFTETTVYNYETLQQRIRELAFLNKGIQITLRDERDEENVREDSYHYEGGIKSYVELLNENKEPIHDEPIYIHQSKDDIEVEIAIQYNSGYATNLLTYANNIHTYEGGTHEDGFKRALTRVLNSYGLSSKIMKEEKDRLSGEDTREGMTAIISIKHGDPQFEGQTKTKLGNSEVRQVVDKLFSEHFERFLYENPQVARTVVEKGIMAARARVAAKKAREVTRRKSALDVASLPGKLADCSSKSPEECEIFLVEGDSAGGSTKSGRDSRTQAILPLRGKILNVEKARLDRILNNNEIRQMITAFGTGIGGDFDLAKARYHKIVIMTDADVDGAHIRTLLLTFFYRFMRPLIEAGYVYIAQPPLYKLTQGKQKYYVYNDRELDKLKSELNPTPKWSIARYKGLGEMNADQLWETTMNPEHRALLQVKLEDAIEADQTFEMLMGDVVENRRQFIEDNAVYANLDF
# [26] = read-out: Antiviral EC50, Influenza A/H3N2 A/HK/7/87, MTS
# [27] = read-out: Antiviral EC50, Influenza A/H3N2 A/HK/7/87, visual CPE score
# [28] = read-out: Antiviral EC50, Influenza A/H1N1 A/Ned/378/05, MTS
# [29] = read-out: Antiviral EC50, Influenza A/H1N1 A/Ned/378/05, visual CPE score
SMILES,MIC [1] [µg/mL],"Diameter of growth inhibition zone, ST [2] [mm]","Diameter of growth inhibition zone, LC [3] [mm]",MIC [4] [µg/mL],MIC [7] [µg/mL],"Diameter of growth inhibition zone, BC [8] [mm]",MIC [10] [µg/mL],"Diameter of growth inhibition zone, AN [11] [mm]","Diameter of growth inhibition zone, CA [12] [mm]","Diameter of growth inhibition zone, AF [13] [mm]","Diameter of growth inhibition zone, SP [14] [mm]","Diameter of growth inhibition zone, KA [15] [mm]",MIC [16] [µg/mL],MIC [17] [µg/mL],MIC [18] [µg/mL],MIC [19] [µg/mL],"Diameter of growth inhibition zone, PA [21] [mm]","Diameter of growth inhibition zone, CN [22] [mm]","Diameter of growth inhibition zone, EC [23] [mm]","Diameter of growth inhibition zone, SA [24] [mm]",other results
"Cc1ccc(S(=O)(=O)N2C(=O)CSC2c2ccccc2O)cc1 (stereo not shown) [5k, 2-(2-Hydroxyphenyl)-3-[(4-methylphenyl)sulfonyl]-1,3-thiazolidin-4-one]",16,10 ± 0.8,10 ± 1.25,32,32,10 ± 0.3,64,15 ± 0.93,16 ± 0.32,13 ± 1.5,08 ± 0.3,12 ± 0.48,32,64,32,32,17.5 ± 0.6,11 ± 1.2,18.8 ± 0.9,16 ± 0.32,"Minimum cytotoxic conc. (Vero cells): >100 µM; Cytotoxicity, Minimum cytotoxic conc. [5]: >100 µM; Minimum cytotoxic conc. [6]: >100 µM; EC50 (Reovirus-1): > 100 µM; EC50 (Coxsackie virus B4): > 100 µM; EC50 [9, 26]: > 100 µM; EC50 [9, 27]: > 100 µM; Minimum cytotoxic conc. (MT4 cells): >125 µM; EC50 (Yellow Fever virus): > 100 µM; EC50 (Punta Toro virus): > 100 µM; EC50 (Sindbis virus): > 100 µM; EC50 (Human Coronavirus (229E)): > 100 µM; EC50 (Influenza B B/Ned/537/05): > 100 µM; EC50 (Vaccinia virus): > 100 µM; EC50 [20, 28]: > 100 µM; EC50 [20, 29]: > 100 µM; EC50 (Adeno virus-2): > 100 µM; EC50 (Para-influenza-3 virus): > 100 µM; MIC [25]: 64 µg/mL"
"Cc1ccc(S(=O)(=O)N2C(=O)CSC2c2ccc(F)cc2)cc1 (stereo not shown) [5j, 2-(4-Fluorophenyl)-3-[(4-methylphenyl)sulfonyl]-1,3-thiazolidin-4-one]",4,18 ± 0.3,19 ± 0.5,16,2,18 ± 0.5,4,19 ± 0.6,21 ± 0.9,19 ± 1.2,10 ± 0.6,14 ± 0.94,2,4,8,4,25 ± 1.5,13 ± 1.5,25.9 ± 0.32,23 ± 1.1,IC50 (S. aureus DNA gyrase): 4.26 µM; MIC [25]: 8 µg/mL
"Cc1ccc(S(=O)(=O)N2C(=O)CSC2c2ccccc2F)cc1 (stereo not shown) [5h, 2-(2-Fluorophenyl)-3-[(4-methylphenyl)sulfonyl]-1,3-thiazolidin-4-one]",32,14 ± 1.3,19 ± 1.2,64,4,14 ± 0.62,8,12 ± 0.66,15 ± 0.56,15 ± 1.2,10 ± 1.7,10 ± 0.5,8,8,32,16,20 ± 0.6,19 ± 1.1,23.8 ± 0.9,19 ± 1.1,"Minimum cytotoxic conc. (Vero cells): >100 µM; Cytotoxicity, Minimum cytotoxic conc. [5]: >100 µM; Minimum cytotoxic conc. [6]: >100 µM; EC50 (Reovirus-1): > 100 µM; EC50 (Coxsackie virus B4): > 100 µM; EC50 [9, 26]: > 100 µM; EC50 [9, 27]: > 100 µM; Minimum cytotoxic conc. (MT4 cells): 111 µM; EC50 (Yellow Fever virus): > 100 µM; EC50 (Punta Toro virus): > 100 µM; EC50 (Sindbis virus): > 100 µM; EC50 (Human Coronavirus (229E)): > 100 µM; EC50 (Influenza B B/Ned/537/05): > 100 µM; EC50 (Vaccinia virus): > 100 µM; EC50 [20, 28]: > 100 µM; EC50 [20, 29]: > 100 µM; EC50 (Adeno virus-2): > 100 µM; EC50 (Para-influenza-3 virus): > 100 µM; MIC [25]: 16 µg/mL"
